The values below come from ChEMBL document CHEMBL3994675, “Carbamylmethyl Mercaptoacetate Thioether: A Novel Scaffold for the Development of L1 Metallo-β-lactamase Inhibitors” (ACS Med Chem Lett, 2017).

The nature of data set [1]: Inhibition of IMP1 (unknown origin) expressed in Escherichia coli BL21(DE3) at 100 uM using cefazolin as substrate preincubated for 30 mins followed by substrate addition by UV-Visible spectrophotometric method relative to control. In outline: (§1)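 Purified enzyme preincubated with 100 μM inhibitor in its enzyme-specific buffer, then substrate added: 50 μM cefazolin for IMP-1 and L1, 40 μM imipenem for ImiS. Hydrolysis followed by UV-vis spectrophotometry. Preincubation times of 3–60 min were tested. % inhibition = activity without inhibitor (100%) minus residual activity.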

The nature of data set [2]: Inhibition of ImiS (unknown origin) expressed in Escherichia coli BL21(DE3) at 100 uM using imipenem as substrate preincubated for 30 mins followed by substrate addition by UV-Visible spectrophotometric method relative to control. In outline: as §1
Data set [3] can be described thus: Inhibition of L1 (unknown origin) expressed in Escherichia coli BL21(DE3) at 100 uM using cefazolin as substrate preincubated for 30 mins followed by substrate addition by UV-Visible spectrophotometric method relative to control. In outline: as §1
The nature of data set [4]: Inhibition of L1 (unknown origin) expressed in Escherichia coli BL21(DE3) using cefazolin as substrate preincubated for 30 mins followed by substrate addition by UV-Visible spectrophotometric method. In outline:
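L1 IC50 measured in 30 mM Tris, pH 8.5, with cefazolin as substrate and inhibitor at 0.1–20 μM. Run in triplicate; mean ± SD reported.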

Data set [5] in a line: Inhibition of IMP1 (unknown origin) expressed in Escherichia coli BL21(DE3) at 100 uM using cefazolin as substrate preincubated for 3 to 60 mins followed by substrate addition by UV-Visible spectrophotometric method. The following applies: TDE = time-dependent effect. In outline:
as §1

Data set [6] can be described thus: Inhibition of ImiS (unknown origin) expressed in Escherichia coli BL21(DE3) at 100 uM using imipenem as substrate preincubated for 3 to 60 mins followed by substrate addition by UV-Visible spectrophotometric method relative to control. Conditions: TDE = time-dependent effect. In outline:
as §1

Data set [7] can be described thus: Inhibition of L1 (unknown origin) expressed in Escherichia coli BL21(DE3) at 100 uM using cefazolin as substrate preincubated for 3 to 60 mins followed by substrate addition by UV-Visible spectrophotometric method relative to control. Conditions: TDE = time-dependent effect. In outline:
as §1

Data set [8] can be described thus: Mixed-type inhibition of L1 (unknown origin) expressed in Escherichia coli BL21(DE3) using varying levels of cefazolin as substrate preincubated for 30 mins followed by substrate addition by Michaelis-Menten plot analysis.
Data set [9] in a line: Inhibition of L1 (unknown origin) expressed in Escherichia coli DH10B harboring pBC SK(+)-L1 assessed as potentiation of cefazolin-induced antibacterial activity by measuring cefazolin MIC at 1024 ug/ml after 12 hrs macrodilution broth method. In outline: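 Cefazolin MICs were read for E. coli DH10B carrying pBC SK(+)-L1 across a series of inhibitor concentrations. Cefazolin alone (no inhibitor) on the same strain served as the reference MIC. E. coli not expressing L1 was tested alongside as the susceptible comparator.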

Data set [10] has as its system Escherichia coli. The data set can be described thus: Growth inhibition of Escherichia coli DH10B harboring pBC SK(+)-L1 at 1024 ug/ml after 12 hrs macrodilution broth method. Also on record: species or system K-12 substr. DH10B. In outline: (§2)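 Cefazolin MIC determined for E. coli DH10B carrying pBC SK(+)-L1 and for E. coli not expressing L1, with and without compound.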

For data set [11], the system named is Escherichia coli. The experiment in a line: Growth inhibition of Escherichia coli DH10B at 1024 ug/ml after 12 hrs macrodilution broth method. More on the design: species or system K-12 substr. DH10B. In outline: as §2
Data set [12] is described as follows: Chemical stability in pH 5 Tris buffer after 4 days by UV-Visible spectral analysis. Conditions: pH 5, 96 h. Format: physicochemical. In outline: (§3)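 Compounds incubated in aqueous solution at pH 5.0, 7.0 and 9.0 for 4 days; stability followed by UV-vis spectra.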
Data set [13] is described as follows: Chemical stability in pH 7 Tris buffer after 4 days by UV-Visible spectral analysis. It counts as physicochemical. Conditions: pH 7, 96 h. In outline:
as §3

A short description of data set [14]: Chemical stability in pH 9 Tris buffer after 4 days by UV-Visible spectral analysis. Conditions: pH 9, 96 h. It counts as physicochemical. In outline:
as §3

Data set [15] can be described thus: Inhibition of L1 (unknown origin) expressed in Escherichia coli BL21(DE3) using cefazolin as substrate by ITC. In outline: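 Isothermal titration calorimetry at 25 °C with 5 nM L1, 160 μM cefazolin and inhibitor at 0–100 μM; hydrolysis progress monitored as heat flow. Rates from runs at different substrate concentrations plotted against substrate concentration at 0, 50 and 100 μM inhibitor.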

A further data set concerns L929. The data set can be described thus: Cytotoxicity against mouse L929 cells assessed as reduction in cell viability up to 400 uM after 48 hrs by CCK assay. Format: cell-based. The following applies: l929, 48 h. In outline:
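L-929 mouse fibroblasts exposed to compound at 12.5, 25, 50, 100, 200 and 400 μM working concentrations; cell viability measured.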

A word on the inhibition: it is the change of the read-out against control, counted positive when it falls. In general, IC50 refers to the midpoint of a concentration-inhibition curve. A low value points to greater potency in that assay. The term Ki denotes a measure of affinity in units of concentration, obtained from inhibition or displacement. Low readings indicate tighter binding, high ones weaker binding. Consider `CCc1ccccc1NC(=O)CSCC(=O)[O-].[K+]`, for which the inhibition was 80% in data set [1]; 21% in [2]; 92% in data set [3]; “Tde” in data set [5]; “Tde” in data set [6]; “Tde” in data set [7]. The same compound yielded an IC50 in data set [4] of 590 nM. This compound showed a Ki in data set [8] of 3700 nM. For the same compound, the MIC in [9] stood at 16 µg/mL. In addition, the “growth inhibition (GI)” value in the data set with Escherichia coli [10] and in the data set with Escherichia coli [11] was “Non-Toxic” in each case.

Regarding `Cc1ccc(NC(=O)CSCC(=O)[O-])cc1.[K+]`, the Stability entry in data set [12], in data set [13] and in [14] was “Stable” throughout. In addition, the inhibition was 37% in data set [1]; 52% in data set [2]; 97% in data set [3]; “Dose-dependent effect” in [4]; “Tde” in data set [5]; “Tde” in data set [6]. Besides, the inhibition result in data set [7] is “Tde”; in data set [15] it was “Dose-dependent effect”. In [4], this compound returned an IC50 of 410 nM. In addition, the MIC in data set [9] stood at 16 µg/mL. In addition, the “growth inhibition (GI)” value in the data set with Escherichia coli [10] and with Escherichia coli [11] was “Non-Toxic” throughout. Besides, the Activity entry in the data set with L929 is “Non-Toxic”.

`O=C([O-])CSCC(=O)Nc1cccc(Cl)c1.[K+]`: the inhibition was 48% in data set [1]; 34% in data set [2]; 79% in [3]; “Tde” in data set [5]; “Tde” in [6]; “Tde” in data set [7]. Further, in data set [4], the IC50 stood at 2010 nM. In data set [8], the inhibition constant (Ki) was 31800 nM. Moreover, the MIC in data set [9] turned out to be 16 µg/mL. Also, the “growth inhibition (GI)” value in the data set with Escherichia coli [10] and in the data set on Escherichia coli [11] was “Non-Toxic” each time.

For the compound `O=C([O-])CSCC(=O)Nc1ccccc1Cl.[K+]`, the Stability result in [12], in data set [13] and in data set [14] was “Unstable” each time. For the same compound, the inhibition in data set [1] was 53%; in data set [2], 39%; in data set [3], 80%; in data set [5], “Tde”; in data set [6] it was “Tde”; in data set [7] it was “Tde”. The compound further came in with a 50% inhibitory concentration (IC50) in data set [4] of 1040 nM. For the same compound, in data set [9], the MIC was found to be 16 µg/mL. The “growth inhibition (GI)” value in the data set on Escherichia coli [10] and in the data set on Escherichia coli [11] was “Non-Toxic” in each case.
